bCat nuc transl: alters nuclear translocation of beta-catenin in HeLa cells; immunofluorescence imaging; nuclear translocation activity, % at 5 µM; 190,000 compounds, 0.3% hits; AID 1665;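 active = nuclear translocation activity above 50% at 5 µM, with a well cell count of 50 or more; inconclusive = wells under 50 cells across six images, flagged as toxic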;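 also: per-cell ratio of nuclear to cytoplasmic median beta-catenin stain intensity; plate controls were DMSO negative control for no effect and GSK-3 inhibitor IX positive control for full effect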
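Test system: HeLa cells, endogenous beta-catenin; Compound: single 5 µM dose plus 0.02–20 µM confirmation series; Times: compound exposure 24 h at 37°C; Signal: fluorescence imaging of beta-catenin antibody stain plus DAPI; Read-out: % activation, nuclear-to-cytoplasmic median beta-catenin signal ratio per cell.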
Autophagy mod: alters autophagy in cells | MEF GFP-LC3 puncta imaging; test concentration mostly 10 µM | AID 463193 | 190,000 compounds, 0.98% hits | calls only at 10 µM (by protocol);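 active = percentage of spot-positive cells more than 3 SD above its plate mean, without a fluorescence outlier flag or 80% toxicity; inconclusive = no clear call, values can overlap the other calls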;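 also: spot-positive cell cutoff set from DMSO-treated cells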
MT stabilize HCS: stabilizes microtubules in HeLa cells. HeLa tubulin immunostaining HCS, 24 h; share of cells brighter than vehicle mean+2SD. % tubulin-high responders, % at 10 µM. 200,000 compounds, 0.83% hits. AID 2205;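 active = plate Z-score above 3 for both tubulin-high and condensed-nucleus cell shares, with cell loss under 80%, at 10 µM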;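 also: anti alpha tubulin signal scored within the nucleus-defined area of each cell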
Furin inh: blocks human furin protease activity. P09958. inhibition, % at 20 µM or 30 µM. purified furin, fluorogenic substrate cleavage. 220,000 compounds, 0.061% hits; in the data active = inhibition above about 25%
Target sequence (P09958 108-714 limits assumed): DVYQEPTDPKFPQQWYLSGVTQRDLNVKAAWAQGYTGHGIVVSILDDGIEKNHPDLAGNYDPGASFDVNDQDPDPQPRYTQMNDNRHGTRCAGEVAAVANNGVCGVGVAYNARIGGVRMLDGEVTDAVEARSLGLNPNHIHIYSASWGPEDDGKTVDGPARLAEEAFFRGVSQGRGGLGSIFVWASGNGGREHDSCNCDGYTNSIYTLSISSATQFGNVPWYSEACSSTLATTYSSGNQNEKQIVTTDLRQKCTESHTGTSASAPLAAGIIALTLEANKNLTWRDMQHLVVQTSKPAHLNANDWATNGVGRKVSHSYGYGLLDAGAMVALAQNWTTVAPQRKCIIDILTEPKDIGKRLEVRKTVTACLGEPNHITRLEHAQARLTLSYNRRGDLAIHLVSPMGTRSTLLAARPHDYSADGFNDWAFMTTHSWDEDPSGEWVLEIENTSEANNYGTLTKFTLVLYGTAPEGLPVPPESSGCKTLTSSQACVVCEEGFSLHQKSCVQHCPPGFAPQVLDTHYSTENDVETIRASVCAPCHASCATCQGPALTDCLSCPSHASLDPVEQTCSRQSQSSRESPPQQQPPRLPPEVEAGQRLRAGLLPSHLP
Insulin prom up: MIN6 insulin promoter up-regulation | MIN6 insulin promoter-GFP reporter, high-content imaging; hits give high values | AID 1625 | 190,000 compounds, 0.3% hits | z-score at 5 µM;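 active = z-score above 3 at 5 µM with at least 500 cells counted in the well; inconclusive = wells under 500 cells, flagged as cytotoxic or low count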
HSV replic up: increases HSV replication in cells. HSV replication augmentation in cells, fold increase. 220,000 compounds, 0.005% hits. maximum fold increase. AID 1956; in the data active = maximum fold increase above about 1.5; inconclusive = no clear call, values can overlap the other calls; tested in PC3 cells
Active calls of the source: *; i = inactive; ? = inconclusive; / = not tested or not shown; + = active, no number. Rows were chosen to be rich in hits. Some 1.9% of all compounds tested hit in one or more screens of this group.

SMILES | bCat nuc transl | Autophagy mod | MT stabilize HCS | Furin inh | Insulin prom up | HSV replic up
CC(=O)N1CC[n+]2c(-c3ccc(Cl)cc3)csc21 | -1 | + | 3 | -14 | -0.39 | i
Cc1nn(-c2c(Cl)cc(Cl)cc2Cl)c(=O)c2ccccc12 | / | i | 2 | -13 | 3.4* | i
CCCc1cc(C(=O)N/N=C/c2ccc(CC)s2)c2ccccc2n1 | / | i | 34* | -10 | / | i
CCO[C@@H]1OC(C(=O)NCc2nc3ccccc3[nH]2)=C[C@H](C2CC2)[C@H]1CCCO | 9 | i | 28* | -17 | 0.93 | i
Cc1ccc(S(=O)(=O)c2ccccc2)cc1S | 0 | i | 1 | -16 | -0.06 | i
Cc1cccc(Nc2nc(-c3ccc4c(c3)OCCO4)cs2)c1 | -1 | i | 18* | -6 | / | i
CC1CCC(C(=O)NC(C(=O)NCc2cccnc2)C(C)C)CC1 (centres undefined) | / | i | 2 | -18 | 1 | i
O=C1CC(c2ccc(F)cc2)CC2=C1C=Nc1ccccc1N2 (centres undefined) | 0 | i | 2 | -29 | -2.1 | i
Cc1cccc(NC(=O)CCc2c(C)nc3ncnn3c2C)n1 | -1 | i | 2 | -19 | -0.03 | i
Cc1ccc2c(c1)NC(=O)C(CC(=O)NCCCN1CCN(c3cc(C)ccc3C)CC1)O2 (centres undefined) | / | + | 7 | -33 | -0.69 | /
Cc1ccccc1Nc1cc(C(=O)NCC2CCCO2)c2ccccc2n1 (centres undefined) | 0 | / | / | -21 | -0.06 | i
CCSc1ncnc2sc(C)c(C)c12 | 5 | + | 5 | -16 | 0.75 | i
O=C1N/C(=C\c2ccccc2)c2ccccc21 | 1 | i | 20* | -11 | -0.04 | i
COC(=O)c1ccc(Cl)c(NS(=O)(=O)c2ccc3c(c2)OCCO3)c1 | / | i | 39* | 12 | / | i
Cc1ccc(C)c(N/C(N)=N/c2nc(C)cc(C)n2)c1 | 0 | i | 1 | -19 | 0.32 | i
CCOC(=O)C1CCCN(C(=O)CNS(=O)(=O)c2ccc(Br)s2)C1 (centres undefined) | -1 | i | 2 | -12 | / | i
COc1ccc2[nH]cc(CCNS(=O)(=O)c3ccc(NC(C)=O)cc3)c2c1 | -2 | + | 3 | -20 | 0.15 | i
CCOc1ccc(NC(=O)c2cc(F)c(F)cc2Cl)cc1OCC | -3 | i | 7 | -20 | -0.15 | i
COC(=O)c1ccc(NC2(C#N)C(=O)Nc3ccccc32)cc1 (centres undefined) | / | i | 2 | 31* | -0.42 | i
Cc1ccc(CNS(=O)(=O)c2ccc3c(c2)n(C)c(=O)c(=O)n3C)cc1 | -5 | i | 3 | -21 | 0.35 | i
C=CCn1c(SCc2csc(C)n2)nc2sc3c(c2c1=O)CCCC3 | / | i | 2 | -19 | 1.4 | /
COc1ccc(/C=C/C(=O)OCC(=O)c2c(N)n(C)c(=O)n(C)c2=O)c(OC)c1 | 2 | i | 3 | -6 | / | i
CNc1ccc(Br)cc(C(=O)/C=C/c2ccc(Cl)cc2Cl)c1=O | 1 | i | 9.3* | -21 | 0.28 | i
Cc1cccc(OCc2n[nH]c(=S)n2C2CCCCC2)c1 | 2 | i | 32* | -6 | / | i
CSc1ccc(S(=O)(=O)NCc2ccccc2C)cc1 | 1 | i | 2 | -36 | -0.53 | i
SMILES | bCat nuc transl | Autophagy mod | MT stabilize HCS | Furin inh | Insulin prom up | HSV replic up
Cc1ccc(Nc2cc(=O)oc3ccccc23)c(C)c1 | 1 | i | 27* | -28 | 0.17 | i
O=C1NC(c2ccncc2)Nc2ccccc21 (centres undefined) | -1 | i | 2 | -19 | -0.11 | i
Cc1cc(-c2nnc(-c3cccc(Cl)c3)o2)no1 | -7 | / | / | -33 | -0.44 | i
CCCCN1/C(=C/c2ccc3ccccc3[n+]2CC)Sc2ccccc21 | 1 | + | 8 | -2 | ? | /
COc1ccc(-c2nc3c(n2O)CCCC3=O)cc1OC | -7 | i | 3 | -5 | -0.09 | i
COc1cccc(CNc2ccc(C)c(Cl)c2)c1 | -2 | i | 1 | -17 | -0.37 | i
O=C(NCCCN1CCOCC1)c1cccc(S(=O)(=O)N2CCc3ccccc3C2)c1 | -2 | i | 63* | -22 | 0.82 | i
Cc1c(NC(=O)CSc2nc(-c3ccco3)cc(C(F)(F)F)n2)c(=O)n(-c2ccccc2)n1C | 0 | i | 4 | -10 | -0.24 | i
CCOc1cccc2cc(-c3csc(NC(=O)CCC(=O)NCCCN4CCC(C)CC4)n3)c(=O)oc12 | -2 | i | 5 | -3 | / | i
Cc1cc(NC(=O)c2noc3c2CCCC3)no1 | / | + | 3 | -17 | 0.35 | i
CC1(C)COC(/C=C/c2ccc([N+](=O)[O-])cc2)=N1 | 32 | i | 18* | -22 | ? | /
FC(F)(F)c1cc(-c2ccco2)nc(-n2cnc3ccccc32)n1 | 4 | i | 2 | -13 | -0.43 | i
CN1c2ccsc2/C(=N/NC(=O)c2c(F)cccc2F)CS1(=O)=O | -4 | i | 1 | -11 | / | i
Cc1cc(C(=O)N2CCN(c3ccccc3)CC2)c(C)o1 | -2 | i | 3 | -15 | 0.33 | i
COCC(=O)N(Cc1ccco1)c1nnc(C2CCOC2)s1 (centres undefined) | / | + | 2 | -15 | 0.04 | i
O=C1CC(c2cccc(Cl)c2)CC(O)=C1C=NC1CCCC1 (centres undefined) | -3 | i | 2 | -23 | 0.08 | i
CCOC(=O)c1oc2cc(O)ccc2c(=O)c1-c1ccccc1OC | -3 | i | 3 | -16 | -0.16 | i
O=C(Nc1cccnc1Cl)c1ccc(Cl)c([N+](=O)[O-])c1 | -1 | i | 5 | -22 | 0.56 | i
CC(C)CCN1CCN(Cc2ccc(Oc3ncccn3)cc2)CC1CCO (centres undefined) | 1 | + | 3 | -14 | -0.53 | i
N#C/C(=C/c1ccc(N2CCCCC2)o1)C(=O)Nc1ccc2ccccc2c1 | 6 | / | 3 | -11 | / | /
CCS(=O)(=O)N1CCN(c2ccc(C(=O)NC3C4CC5CC(C4)CC3C5)cc2[N+](=O)[O-])CC1 (centres undefined) | 1 | i | 2 | -16 | -0.57 | i
CCOc1ccccc1-c1c2cc(O)c(=O)cc-2oc2cc(O)c(O)cc12 | 0 | i | 4 | -13 | 8.1* | /
